The nature of data set [1]: Half life of the compound. Format: physicochemical.
Data set [2] is described as follows: Drug metabolism of the compound in PBS buffer assessed as salicylate formation at pH 10 by NMR spectroscopy. Format: physicochemical.
Data set [3] can be described thus: Half life of the compound at pH 7.4 in presence of guinea pig serum. In kind it is physicochemical.
The nature of data set [4]: Cardioprotective effect in mouse cardiomyocytes assessed as reduction in time required for half relaxation from peak shortening at 500 uM relative to control. In kind it is functional, cell-based. On the set-up: scale not given: the % may be the effect or the level left. Conditions: Cardiomyocyte. Put shortly: (§1)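 Ventricular myocytes from wild-type mice aged 2-4 months, anesthetized with ip pentobarbital 100 mg/kg, superfused with compound at 500 μM. Sarcomere shortening imaged under 0.5 Hz field stimulation and length tracked by real-time Fourier transform. Relaxation taken as time from peak shortening to 50% relaxation. Ca2+ transients read by confocal microscopy after fluo-4/AM loading (20 μM, 30 min). n = 12 cells.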

The test system of data set [5] is Rattus norvegicus. The data set is described as follows: Toxicity in Sprague-Dawley rat assessed as stomach ulcer at 1.38 mmol/kg, po after 6 hrs relative to aspirin. Format: organism-based. Conditions: in vivo. In outline: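 Rats fasted 24 h with water allowed, then dosed orally at 1.38 mmol/kg in 1% methylcellulose vehicle; controls received vehicle. Killed by CO2 at 6 h. Stomachs examined under a magnifying glass and ulcers scored by number and size (1 mm = 1; 1-2 mm = 2; >2 mm = length in mm). Ulcer index = total ulcer length per stomach averaged over animals (n = 4).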

Data set [6] is described as follows: Drug metabolism of the compound in PBS buffer assessed as formaldehyde formation at pH 10 by NMR spectroscopy. Format: physicochemical.
Data set [7] in a line: Prodrug activation in guinea pig serum assessed as HNO release at 100 uM at pH > 6 by electrochemical detection method. Also noted: species or system Cavia porcellus. In outline:
(§2)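 NO electrode equilibrated at room temperature in buffer of the chosen pH containing 50 μM DTPA and 2% guinea pig serum. Compound added at 100 μM (0.1% DMSO) and maximum current recorded; triplicate additions. HNO measured indirectly after adding 1 mM ferricyanide to oxidize it to NO. Mean ± SD, n = 3.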

A short description of data set [8]: Drug metabolism of the compound in PBS buffer assessed as salicylate formation at pH 7.4. In kind it is physicochemical.
Data set [9] deals with Glyceraldehyde-3-phosphate dehydrogenase (Homo sapiens) (UniProt P04406). Description: Inhibition of GAPDH in human A549 cells at 100 uM after 1 hr by fluorescence assay. Format: cell-based. Put shortly:
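A549 cells seeded at 30,000 per well, grown overnight and treated with 100 μM for 1 h at 37°C. Cells lysed 20 min at 4°C in KAlert buffer. Lysate mixed with KAlert mastermix and GAPDH activity read as fluorescence at 570 nm (excitation 540 nm). Mean ± SD of triplicate; one-way ANOVA against control.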

Data set [10] is described as follows: Stability in mouse cardiomyocytes after 20 to 30 mins. Format: ADME, cell-based. Conditions: cardiomyocyte.
Data set [11] in a line: Drug metabolism of the compound in PBS buffer assessed as isopropanol formation at pH 10 by NMR spectroscopy. Format: physicochemical.
The subject of data set [12] is Rattus norvegicus. Description: Antiinflammatory activity in po dosed Sprague-Dawley rat assessed as inhibition of carrageenan-induced paw edema administered 1 hr prior to carrageenan challenge measured after 3 hrs. In kind it is functional. Conditions: read-out: ID50 (the source's name). Put shortly: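 Rats 160-180 g (n = 3) given compound by gavage at 0.8 mmol/kg, suspended in 1% methyl cellulose in water; controls received vehicle. After 1 h, 100 μL of 1% carrageenan in 0.9% NaCl injected into the right hind paw. Paw volume read by plethysmometer at 0 and 3 h. ID50 taken from dose-response curves as the dose halving the control inflammatory response.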
For orientation: Carrageenan injected into the paw causes an acute inflammation.

Data set [13] deals with T1, Prostaglandin G/H synthase 2 (Homo sapiens) (UniProt P35354).
T1 sequence (whole entry): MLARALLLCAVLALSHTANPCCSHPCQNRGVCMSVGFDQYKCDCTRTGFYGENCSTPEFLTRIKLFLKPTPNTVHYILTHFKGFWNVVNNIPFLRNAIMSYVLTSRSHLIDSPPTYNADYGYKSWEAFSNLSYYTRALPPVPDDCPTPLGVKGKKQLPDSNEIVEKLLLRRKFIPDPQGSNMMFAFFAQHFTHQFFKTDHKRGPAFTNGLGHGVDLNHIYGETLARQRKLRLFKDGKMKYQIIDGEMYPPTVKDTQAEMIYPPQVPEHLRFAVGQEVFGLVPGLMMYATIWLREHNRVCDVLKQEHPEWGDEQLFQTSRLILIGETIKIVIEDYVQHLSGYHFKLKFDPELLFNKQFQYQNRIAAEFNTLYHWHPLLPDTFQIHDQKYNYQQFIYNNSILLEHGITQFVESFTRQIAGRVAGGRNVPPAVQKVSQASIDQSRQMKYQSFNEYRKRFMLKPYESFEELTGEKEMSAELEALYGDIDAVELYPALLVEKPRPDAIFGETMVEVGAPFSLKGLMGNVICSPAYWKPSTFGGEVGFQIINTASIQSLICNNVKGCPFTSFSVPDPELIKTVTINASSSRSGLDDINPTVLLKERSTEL
The data set is described as follows: Inhibition of COX-2 mediated PGE2 production in human A549 cells at 25 to 50 uM after 24 hrs by EIA. Format: cell-based. Put shortly:
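A549 cells seeded at 50,000 per well and grown 12 h, then treated with 25 or 50 μM (0.1% DMSO) for 24 h at 37°C. PGE2 in the supernatant measured by competitive AChE-tracer EIA: overnight incubation at 4°C, Ellman's reagent development, […]. Run in triplicate.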

The nature of data set [14]: Drug metabolism in guinea pig serum assessed as aspirin formation at 100 uM after 5 mins by HPLC analysis. In kind it is ADME, cell-free, Cavia porcellus. Put shortly:
(§3)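 Compound added at 100 μM final to 0.1 M phosphate buffer, pH 7.4, with 50 μM DTPA and 2% guinea pig serum, preheated to 37°C. Reaction followed over time by reversed-phase C18 HPLC with a water/acetonitrile gradient containing 0.1% formic acid. Products identified by co-elution with authentic standards.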

Data set [15] in a line: Prodrug activation in guinea pig serum assessed as HNO release at 100 uM at pH < 6 by electrochemical detection method. On the set-up: species or system Cavia porcellus. Put shortly: as §2
The nature of data set [16]: Prodrug conversion of the compound assessed as conversion of MbO2 to metMb at 250 uM by spectrophotometry. In kind it is ADME. Put shortly:
(§4)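 MbO2 (50 μM) exposed to compound at 37°C in pH 7.4 buffer (50 μM DTPA), with or without 2% guinea pig serum and with or without 1 mM GSH. Formation of metMb followed spectrally at 30-900 s intervals for 800 s to 6 h. MbO2 autoxidation monitored separately every 600 s over 12 h. n = 3.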

A short description of data set [17]: Half life of the compound at pH 7.4. Format: physicochemical.
Data set [18] can be described thus: Prodrug conversion in guinea pig serum assessed as conversion of MbO2 to metMb at 100 uM by spectrophotometry. In kind it is ADME, Cavia porcellus. As to conditions: 50 or 250 µM, in the assay text read “at 50 or 250 uM” for “at 100 uM”. In outline: as §4
Data set [19] in a line: Drug metabolism in guinea pig serum assessed as NONO-salicylate formation at 100 uM after 5 mins by HPLC analysis. In kind it is ADME, cell-free, Cavia porcellus. Put shortly:
as §3

Data set [20] is described as follows: Cardioprotective effect in mouse cardiomyocytes assessed as myocyte contractility measured as sarcomere shortening at 500 uM relative to control. In kind it is functional, cell-based. Conditions: Cardiomyocyte. Put shortly: as §1
The subject of data set [21] is A549. Description: Cytotoxicity against human A549 cells after 48 hrs by MTT assay. As to conditions: A549, 48 h. In kind it is functional, cell-based. Put shortly:
(§5)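 A549 cells in RPMI 1640 with 10% FBS, and HUVECs in endothelial growth medium, both at 37°C in 5% CO2. Seeded at 8,000-10,000 per well, grown overnight, then exposed to 0-200 μM for 48 h. MTT (10 μL of 2 mg/mL) added for 1 h at 37°C, formazan dissolved in DMSO and read at 550 nm. n = 3 for A549, n = 1 for HUVEC, each at least in triplicate.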
(Tetrazolium dyes change colour on reduction, which living cells bring about.)

A short description of data set [22]: Drug metabolism of the compound in PBS buffer assessed as acetate formation at pH 10 by NMR spectroscopy. Format: physicochemical.
Data set [23] has as its system Serum. Description: Drug metabolism in fetal bovine serum by HPLC analysis. In kind it is ADME, cell-free, Bos taurus. As to conditions: cattle.
For data set [24], the system named is HUVEC. Description: Cytotoxicity against human HUVEC cells up to 100 uM after 48 hrs by MTT assay. Format: cell-based. Put shortly:
as §5

Data set [25] in a line: Cardioprotective effect in mouse cardiomyocytes assessed as increase in whole calcium transient at 500 uM by confocal laser scanning microscopy relative to control. In kind it is functional, cell-based. As to conditions: Cardiomyocyte. Put shortly: as §1
For data set [26], the system named is A549. Description: Cellular uptake in human A549 cells assessed as HNO/NO release at 10 uM by fluorescence asay. In kind it is ADME, cell-based. Conditions: a549, 10 µM. In outline:
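A549 cells seeded at 60,000 per well and grown 4 h, then loaded with 10 μM DAF-FM diacetate in PBS for 75 min at 37°C and washed three times. Compound added at 10 μM final (prodrugs from DMSO stock, ionic NONOates from 10 mM NaOH stock). Fluorescence at 535 nm (excitation 485 nm) followed over time at 37°C. n = 2, six replicates per plate.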

A short description of data set [27]: Drug metabolism in guinea pig serum assessed as NONO-salicylate formation at 100 uM after 40 mins by HPLC analysis. Format: ADME, cell-free, Cavia porcellus. In outline:
as §3

Data set [28] is described as follows: Drug metabolism of the compound in PBS buffer assessed as accumulation of DEA/NO at pH 10 by NMR spectroscopy. In kind it is physicochemical.
Data set [29] in a line: Drug metabolism of the compound in PBS buffer at pH 10 after 90 mins by NMR spectroscopy. Conditions: pH 10, 1.5 h. In kind it is physicochemical.
Data set [30] can be described thus: Drug metabolism of the compound in PBS buffer assessed as aspirin formation at pH 10 by NMR spectroscopy. Format: physicochemical.
Data set [31] can be described thus: Drug metabolism of the compound in PBS buffer assessed as accumulation of DEA/NO at pH 10 after 10 mins by NMR spectroscopy. Format: physicochemical. Conditions: pH 10, 10 min.
A short description of data set [32]: Drug metabolism of the compound in PBS buffer assessed as aspirin formation. In kind it is physicochemical.
Data set [33] can be described thus: Prodrug conversion in guinea pig serum assessed as conversion of MbO2 to metMb at 50 uM by spectrophotometr. In kind it is ADME, Cavia porcellus. Put shortly: as §4
A short description of data set [34]: Drug metabolism of the compound in guinea pig serum assessed as aspirin formation at 100 uM after 40 mins by HPLC analysis. Format: ADME, cell-free, Cavia porcellus. Put shortly:
as §3

The structures appear in SMILES notation. Activity calls are given as the source filed them. No cut-off for these calls is given here.

Chain of Glyceraldehyde-3-phosphate dehydrogenase (Homo sapiens) (P04406 2-335 limits assumed): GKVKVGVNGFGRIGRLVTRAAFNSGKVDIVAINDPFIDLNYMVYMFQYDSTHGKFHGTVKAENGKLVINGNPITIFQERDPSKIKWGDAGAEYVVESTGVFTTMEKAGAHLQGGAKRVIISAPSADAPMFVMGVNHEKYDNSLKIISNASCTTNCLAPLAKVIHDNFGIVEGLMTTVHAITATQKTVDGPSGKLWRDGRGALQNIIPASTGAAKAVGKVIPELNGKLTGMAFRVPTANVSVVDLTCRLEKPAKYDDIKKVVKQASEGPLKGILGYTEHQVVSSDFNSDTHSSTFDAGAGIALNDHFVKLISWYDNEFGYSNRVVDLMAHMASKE

As to `CC(C)N[N+]([O-])=N[O-].[Na+]`, the half-life (usually the time in which the quantity being followed falls by half) in data set [1] was determined as 5.7 min.

In the case of `CC(=O)Oc1ccccc1C(=O)OCO/N=[N+](\[O-])NC(C)C`, the Drug metabolism entry in data set [2], in data set [6], in data set [7], in data set [8], in data set [11] and in [14] was “Active” in each case. Also, the Drug metabolism entry in data set [15] is “Not Active”; in [16], “Active”; in [18], “Active”; in data set [19], “Active”; in data set [22] it was “Active”; in data set [23] it was “Active”. The half-life is 18 min in data set [3] and 7.5 h in [17]. The Activity in data set [4] was 17%; in [20], 201%; in data set [24], “Non-toxic”; in data set [25] it was 24%. Moreover, the UI in data set [5] is 3.3. For the same molecule, the inhibition entry in data set [9] and in data set [13] was “Active” each time. For the same molecule, the Stability result in data set [10] is reported as “Stable”. Moreover, the ED50 in data set [12] is 121 mg/kg. Also, the IC50 (in general, the concentration at which inhibition is half-maximal) in [21] is 90 µM. Also, the Drug uptake result in data set [26] is “Active”.

As for `CCN(CC)/[N+]([O-])=N/OCOC(=O)c1ccccc1O`, the Drug metabolism entry in [27] is on record as “Not Active”.

For `CC(=O)Oc1ccccc1C(=O)O` [ASPIRIN], the ED50 in [12] turned out to be 129 mg/kg.

In the case of `CCN(CC)/[N+]([O-])=N/OCOC(=O)c1ccccc1OC(C)=O`, the Drug metabolism result is on record as “Active” in [28]; “Active” in data set [2]; “Not Active” in data set [29]; “Active” in data set [30]; “Not Active” in data set [7]; “Active” in [31]. Besides, the Drug metabolism entry in data set [32] is “Active”; in [14], “Active”; in [15] it was “Not Active”; in [33], “Active”; in data set [16], “Active”; in data set [19], “Active”. For the same molecule, the results for the half-life in data set [3] and in data set [17] were 13 min and 36 h, respectively. For the same molecule, in data set [5], the UI stood at 0. Besides, the ED50 in data set [12] came out at 169 mg/kg. In data set [21], this molecule yielded an IC50 of 135 µM. The Activity entry in [24] is listed as “Non-toxic”. Moreover, the Drug uptake result in [26] is “Active”.

For the molecule `CCN(CC)/[N+]([O-])=N/[O-].[Na+]`, in [1], the half-life was 2.5 min.

In the case of `CC(C)N/[N+]([O-])=N/OCOC(=O)c1ccccc1O`, the Drug metabolism result in data set [34] is “Active”.

(Values after ChEMBL document CHEMBL2429753, “Synthesis and chemical and biological comparison of nitroxyl- and nitric oxide-releasing diazeniumdiolate-based aspirin derivatives” (J Med Chem, 2013).)
